From PubChem BioAssay
ADAM17 inh = ADAM17 inhibitors, primary screen, biochemical, QFRET; 370,000 compounds, 0.83% hits; recombinant ADAM17, EDANS/DABCYL FRET peptide cleavage; AID 720648, 2013; inhibition, % at 6.95 µM; Disintegrin and metalloproteinase domain-containing protein 17 (Homo sapiens), P78536;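 active means inhibition above the mean of compounds lying between control limits plus 3 SD, set per campaign, cut at about 8.5% in these data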;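 further: 0% = DMSO-only wells as the low control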
TbMetRS inhib = T. brucei MetRS inhibitors, primary screen, biochemical, luminescence. methionyl-tRNA synthetase (Trypanosoma brucei brucei). purified T. brucei MetRS, ATP depletion, Kinase-Glo luminescence. inhibition, % at 11.9 µM. 360,000 compounds, 0.4% hits;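 active means inhibition above a per-plate cutoff of the control wells' mean inhibition plus 3 SD, cut at about 5.5% in these data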;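 further: 0% = DMSO wells median and 100% = median of wells with control inhibitor compound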
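Test system – parasite MetRS enzyme · Reagent – substrates ATP, L-methionine and bulk Escherichia coli tRNA · Doses – 11.9 µM compound single dose, 0.9% DMSO · Times – 15 min enzyme-compound preincubation, 2 h reaction, 10 min detection, 25 °C · Signal – Kinase-Glo luminescence, ATP depletion format · Controls – DMSO-only wells as low control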
PLCb3 inh = human PLC-beta3 inhibitors, primary screen, biochemical, fluorescence. Purified PLC-beta3, fluorogenic substrate. AID 720704, 2013. 1-phosphatidylinositol 4,5-bisphosphate phosphodiesterase beta-3 (Homo sapiens), Q01970. inhibition, % at 12.2 µM. 370,000 compounds, 0.18% hits; in the data active means inhibition above about 11%;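 further: 0% = median of compound wells on plate and 100% = full blocker control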
PLCg1 inh = PLC-gamma1 enzyme inhibitors, primary screen, biochemical, fluorescence, purified enzyme. 370,000 compounds, 0.84% hits. inhibition, % at 12.2 µM. fluorogenic substrate
Target sequence (P19174 whole entry, looked up): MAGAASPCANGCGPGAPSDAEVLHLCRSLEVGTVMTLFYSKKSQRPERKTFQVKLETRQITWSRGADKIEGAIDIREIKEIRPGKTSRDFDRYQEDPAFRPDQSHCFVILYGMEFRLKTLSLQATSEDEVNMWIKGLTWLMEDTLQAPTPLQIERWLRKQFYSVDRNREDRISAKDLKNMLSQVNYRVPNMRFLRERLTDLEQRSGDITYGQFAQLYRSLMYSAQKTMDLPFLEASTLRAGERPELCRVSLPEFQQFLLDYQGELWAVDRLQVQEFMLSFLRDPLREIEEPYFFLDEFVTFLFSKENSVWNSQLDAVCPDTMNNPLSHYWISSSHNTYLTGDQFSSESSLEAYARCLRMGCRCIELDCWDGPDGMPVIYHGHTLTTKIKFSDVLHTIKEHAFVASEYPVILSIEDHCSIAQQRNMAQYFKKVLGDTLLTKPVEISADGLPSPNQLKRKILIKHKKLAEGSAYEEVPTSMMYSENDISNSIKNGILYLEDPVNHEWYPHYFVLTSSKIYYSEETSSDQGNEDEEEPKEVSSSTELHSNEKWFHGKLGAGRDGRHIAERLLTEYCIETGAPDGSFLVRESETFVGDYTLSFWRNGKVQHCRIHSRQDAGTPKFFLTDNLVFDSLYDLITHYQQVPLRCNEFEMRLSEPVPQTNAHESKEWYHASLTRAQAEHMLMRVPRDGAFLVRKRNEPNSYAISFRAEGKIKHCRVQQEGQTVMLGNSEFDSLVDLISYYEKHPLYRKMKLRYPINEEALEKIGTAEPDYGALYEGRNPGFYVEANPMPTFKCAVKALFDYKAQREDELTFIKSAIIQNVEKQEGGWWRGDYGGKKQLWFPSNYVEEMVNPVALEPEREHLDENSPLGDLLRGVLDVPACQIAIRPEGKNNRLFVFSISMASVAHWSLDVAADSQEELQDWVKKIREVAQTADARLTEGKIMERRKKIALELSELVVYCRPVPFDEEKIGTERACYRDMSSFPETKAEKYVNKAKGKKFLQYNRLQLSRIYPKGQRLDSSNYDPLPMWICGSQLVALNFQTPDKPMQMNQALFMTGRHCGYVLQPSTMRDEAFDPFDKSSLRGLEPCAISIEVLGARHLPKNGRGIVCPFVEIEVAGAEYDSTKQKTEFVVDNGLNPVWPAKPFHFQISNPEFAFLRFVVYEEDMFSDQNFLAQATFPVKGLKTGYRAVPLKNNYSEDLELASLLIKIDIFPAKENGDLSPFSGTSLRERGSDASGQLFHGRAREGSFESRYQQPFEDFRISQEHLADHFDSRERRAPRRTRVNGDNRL
ADAM10 inh = human ADAM10 inhibitors, primary screen, biochemical, QFRET, HTS | Disintegrin and metalloproteinase domain-containing protein 10 (Homo sapiens), O14672 | recombinant ADAM10, EDANS/DABCYL FRET peptide cleavage, 3 h | inhibition, % at 7 µM | 370,000 compounds, 0.62% hits | AID 720582, 2013;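 active means inhibition above a per-campaign cutoff equal to the mean of compounds falling between control-based bounds plus 3 SD, cut at about 20% in these data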;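 further: 0% = DMSO wells while the 100% control is not disclosed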
PLCgamma1 ctr = PLC-gamma1 enzyme inhibitors, counter-screen for PLC-beta3 inhibitor project, biochemical, fluorescence; shares compounds with PLCg1 inh; purified PLC-gamma1, fluorogenic substrate; inhibition, % at 12.3 µM; 3,300 compounds, 3.1% hits; AID 743258, 2014
PLCbeta3 conf = PLC-beta3 inhibitor confirmation, biochemical, fluorescence, purified enzyme | inhibition, % at 12.3 µM | 3,300 compounds, 1% hits | fluorogenic substrate fluorescence | shares compounds with PLCg1 inh | AID 743261, 2014; in the data active means inhibition above about 11%
Active calls of the source: *; · = no result given. Shown are actives, neighbours in structure and some others; about 2.3% of the full set was active somewhere. Unless noted, no stated cut-off is given here; in the data, active means inhibition above about 9.5%; inactive means the rest.

SMILES	ADAM17 inh	TbMetRS inhib	PLCb3 inh	PLCg1 inh	ADAM10 inh	PLCgamma1 ctr	PLCbeta3 conf
COc1ccc(-n2c(SC)nnc2-c2c[nH]c3ccccc23)cc1	2	1	3	1	3	·	·
CC1(C(=O)NCc2cccc(C(F)(F)F)c2)CCN1Cc1ccc2ccccc2c1 (stereo unspecified)	4	0	3	-2	12	·	·
COC(=O)CN1CCN(C(=O)c2csc(-c3ccccc3)n2)CC1	3	·	-11	-8	-4	·	·
CCOC(=O)C1CCN(Cc2cnc(Oc3ccc(OC)cc3)s2)CC1	6	0	11*	5	2	-5	-1
COC(CNC(=O)[C@H](Cc1ccccc1)NC1(C(=O)NC2CCCCC2)CCCC1)OC	2	·	10	9.8*	3	-1	0
O=C(COC(=O)/C=C/c1ccc(OC(F)F)cc1)Nc1cccc(S(=O)(=O)N2CCCC2)c1	4	0	-6	1	10	·	·
Cc1cc2n(n1)SC(Nc1ccc(F)cc1)N2 (stereo unspecified)	3	-1	4	10*	7	-7	-4
COc1ccc(N2C(=O)CC(SCc3ccc(Cl)cc3)C2=O)cc1 (stereo unspecified)	-4	0	-8	0	-4	·	·
COC(=O)C[C@H]1c2cc(F)ccc2S(=O)(=O)N1Cc1ccccc1	-6	0	0	0	4	·	·
Cc1cc(Br)ccc1NC(=O)CN(C)C(=O)CCSc1ccc(F)cc1	1	2	-6	2	-3	·	·
CN(C)c1ncnc2[nH]ncc12	2	0	6	13*	0	-2	1
COC(=O)C1=CC(=O)C=C(OC)[C@@]12Oc1cc(C)cc(OC)c1C2=O	-8	·	-6	-6	-15	·	·
Cc1[nH]n(-c2ccccc2)c(=O)c1CCOC(=O)c1cccc(C(F)(F)F)c1	6	-1	6	11*	9	-8	-5
C#CCNC(=O)C[C@@H]1C[C@@]2(C(=O)OCC)CCCC=C2N(CCC2=CCCCC2)C1=O	-1	0	2	1	2	·	·
CC(N)(C(=O)O)c1cccc(OCc2cccc(Cl)c2)c1 (stereo unspecified)	0	0	4	11*	13	-3	-5
O=C(NC1CCCC1)C(c1cccnc1)N(C(=O)c1csnn1)c1ccc(F)cc1 (stereo unspecified)	-3	-1	-5	9.7*	-21	-1	5
CCOC(=O)N[C@H](C(=O)N1CCC[C@H]1C(=O)NC1CCCC1)C1CCCCC1	-6	·	0	-1	1	·	·
COCCn1c(SCC(=O)Nc2cc(C)on2)nc2c(c1=O)SCC2	2	0	-7	3	2	·	·
N#C/C(=N\Nc1ccccc1Cl)C(=O)c1ccccc1	-4	-1	-3	-1	-9	·	·
C=CCNC(=S)NNC(=O)CCC(O)CCCCC (stereo unspecified)	1	1	12*	9	6	-4	-1
O=C(O)COc1cccc(/C=C2/SC(=S)N(Cc3ccccc3)C2=O)c1	8	-1	-9	6	0	·	·
C=CCC[C@@H](Cc1ccc(F)cc1)C(=O)OC[C@@H](Cc1c[nH]c2ccccc12)NC(=O)[C@H](CC=C)CC(=O)NCCO	6	0	11*	5	16	-9	-3
Cc1cccc(NC(=S)N(Cc2cccc(Br)c2)CC2CCC(C(=O)O)CC2)c1 (stereo unspecified)	3	-1	-1	11*	6	-11	-5
CCCC(C(=O)NC1=NCCS1)c1ccccc1 (stereo unspecified)	0	-1	0	3	5	·	·
